From ChEMBL document CHEMBL2380273, “Discovery of potent transient receptor potential vanilloid 1 antagonists: design and synthesis of phenoxyacetamide derivatives” (Bioorg Med Chem Lett, 2013)

tested on: Rattus norvegicus; experiment: Suppression of capsaicin-induced bladder contraction in iv dosed Sprague-Dawley rat overactive bladder model; assay type: functional, organism-based
In short: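 Female Sprague–Dawley rats anesthetized with urethane (1.0 g/kg ip) and bladder catheterized via the urethra, with saline infused at 3.0 mL/h for 5 min for basal pressure. Capsaicin 30 μg/kg iv given every 10 min. After stable contractions, test agent or vehicle (20% cremophor EL) given iv, followed by capsaicin again. Reported as % change in contraction. n=4, mean ± SEM; Bartlett's then Williams' test versus vehicle.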

SMILES | Activity
CN(CCO)c1ccc(NC(=O)COc2ccc(C(C)(C)C)cc2)cn1 | Dose-dependent effect

tested on: Rattus norvegicus; experiment: Reduction of cyclophosphamide-induced voiding frequency in iv dosed Sprague-Dawley rat cystitis and pollakiuria model measured for 20 mins; assay type: functional, organism-based
In short: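 Female Sprague–Dawley rats given cyclophosphamide 150 mg/kg ip. Bladder catheter implanted 4 h later, with saline infused at 3.6 mL/h for continuous cystometry. Once voiding frequency was stable, dosed iv with test agent or vehicle (20% cremophor EL). Voids counted for 20 min before and after dosing and expressed as % change. n=4, mean ± SEM; Bartlett's then Williams' test versus vehicle.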

SMILES | Activity
CN(CCO)c1ccc(NC(=O)COc2ccc(C(C)(C)C)cc2)cn1 | Dose-dependent effect

target: Transient receptor potential cation channel subfamily V member 1 (Homo sapiens, UniProt Q8NER1); experiment: Antagonist activity at human TRPV1 transfected in CHOK1 cells assessed as inhibition of capsaicin-induced intracellular calcium level measured for 120 secs by FLIPR analysis; assay type: cell-based, CHO-K1
In short: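 CHO-K1 cells stably expressing hTRPV1, grown to 90% confluency, loaded 90 min at rt with Fluo4-AM (2 μM) in HBSS/20 mM HEPES pH 7.4, then washed three times. Test agent added at various concentrations together with 100 nM capsaicin. Peak fluorescence over 120 s averaged in triplicate. IC50 is the concentration giving 50% inhibition of the capsaicin control response.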

Transient receptor potential cation channel subfamily V member 1, sequence (Q8NER1 whole entry): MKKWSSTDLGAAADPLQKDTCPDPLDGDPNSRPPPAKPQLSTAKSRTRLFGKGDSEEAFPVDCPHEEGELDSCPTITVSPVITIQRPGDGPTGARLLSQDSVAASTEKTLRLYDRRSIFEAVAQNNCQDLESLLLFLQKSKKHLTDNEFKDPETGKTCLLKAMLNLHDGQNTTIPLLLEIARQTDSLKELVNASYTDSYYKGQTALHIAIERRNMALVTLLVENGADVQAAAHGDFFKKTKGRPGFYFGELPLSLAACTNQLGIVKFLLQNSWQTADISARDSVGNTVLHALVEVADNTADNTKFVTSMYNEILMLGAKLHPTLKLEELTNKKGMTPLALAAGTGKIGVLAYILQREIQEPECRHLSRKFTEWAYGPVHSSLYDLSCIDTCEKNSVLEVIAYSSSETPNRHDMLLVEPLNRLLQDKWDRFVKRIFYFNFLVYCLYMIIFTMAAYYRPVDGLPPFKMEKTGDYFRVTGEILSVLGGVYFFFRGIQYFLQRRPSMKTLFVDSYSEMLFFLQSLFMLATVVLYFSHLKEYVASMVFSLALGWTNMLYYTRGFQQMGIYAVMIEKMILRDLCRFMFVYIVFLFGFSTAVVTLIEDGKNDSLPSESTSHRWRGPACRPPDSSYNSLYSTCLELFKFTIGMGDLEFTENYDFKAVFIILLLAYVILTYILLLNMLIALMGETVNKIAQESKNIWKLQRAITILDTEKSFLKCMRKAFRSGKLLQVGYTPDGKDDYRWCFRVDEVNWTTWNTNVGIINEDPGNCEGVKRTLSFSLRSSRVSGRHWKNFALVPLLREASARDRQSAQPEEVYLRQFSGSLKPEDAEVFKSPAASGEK

IC50 [nM] | SMILES
44 | CN(CCO)c1ncc(NC(=O)COc2ccc(C(C)(C)C)cc2)cc1Cl
86 | CN(CCO)c1ccc(NC(=O)COc2ccc(C(C)(C)C)cc2Br)cn1
411 | CC(C)(C)c1ccc(OCC(=O)Nc2ccc(N3CCCC3)nc2)cc1
2620 | CN(CCO)c1ccc(NC(=O)COc2cccc(C(C)(C)C)c2)cn1
107 | CN(CCO)c1ccc(NC(=O)COc2ccc(C(C)(C)C)cc2C(C)(C)C)cn1
941 | CN(CCO)c1ccc(NC(=O)COc2ccc(C(C)(C)C)cc2N2CCCCC2)cn1
33 | CN(CCO)c1ccc(NC(=O)COc2ccc(C(C)(C)C)cc2)cn1
796 | CN(CCO)c1ccc(NC(=O)COc2ccccc2C(C)(C)C)cn1

The remaining lines, values behind:

SMILES | IC50 [nM]
O=C(Nc1ccccc1Br)N[C@H]1CCN(c2ccc(C(F)(F)F)cn2)C1 | 120
CN(C)c1ccc(NC(=O)COc2ccc(C(C)(C)C)cc2)cn1 | 59
Cc1cc(NC(=O)COc2ccc(C(C)(C)C)cc2)cnc1N(C)CCO | 130
CN(CCO)c1ccc(NC(=O)COc2ccc(C(F)(F)F)cc2)cn1 | > 10000
CN(CCO)c1ccc(NC(=O)COc2ccc(C34CC5CC(CC(C5)C3)C4)cc2)cn1 | > 10000
CC(C)c1ccc(OCC(=O)Nc2ccc(N(C)CCO)nc2)cc1 | 110
CN(CCO)c1ccc(NC(=O)COc2ccccc2)cn1 | > 10000
CC(C)(C)c1ccc(OCC(=O)Nc2ccc(N3CCC(O)C3)nc2)cc1 (centres undefined) | 516
CCN(C)c1ccc(NC(=O)COc2ccc(C(C)(C)C)cc2)cn1 | 583
